# From article PMC8251575 (Diabetes, Obesity & Metabolism, 2021)
# What was measured:
# [1] = Oral semaglutide pharmacokinetics in plasma; format: in vivo, human; conditions: median (min, max)
# How it was run: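 Adults with type 2 diabetes on diet/exercise and/or metformin took once-daily oral tablets in a crossover trial: 3 mg weeks 0–4, 7 mg weeks 4–8, 14 mg weeks 8–12. Plasma was sampled at weeks 4, 8 and 12 after the last dose of each strength.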
# [2] = tested on: subjects with type 2 diabetes; test: Safety: treatment-emergent adverse events and hypoglycaemic episodes; format: in vivo, human; conditions: during oral semaglutide treatment
# How it was run: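 This was a 12-week crossover versus placebo in adults aged 18–75 with type 2 diabetes (HbA1c 6.0%–9.0%, BMI 20–38 kg/m²), with a 5–9-week wash-out between periods. Treatment-emergent AEs and hypoglycaemic episodes were counted from first dose to end of follow-up. Hypoglycaemia was defined as plasma glucose ≤3.9 mmol/L, or >3.9 mmol/L with symptoms. The population was the safety analysis set: all subjects given at least one dose.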
smiles,measurement,setting,value
CC[C@H](C)[C@H](NC(=O)[C@H](Cc1ccccc1)NC(=O)[C@H](CCC(=O)O)NC(=O)[C@H](CCCCNC(=O)COCCOCCNC(=O)COCCOCCNC(=O)CC[C@H](NC(=O)CCCCCCCCCCCCCCCCC(=O)O)C(=O)O)NC(=O)[C@H](C)NC(=O)[C@H](C)NC(=O)[C@H](CCC(N)=O)NC(=O)CNC(=O)[C@H](CCC(=O)O)NC(=O)[C@H](CC(C)C)NC(=O)[C@H](Cc1ccc(O)cc1)NC(=O)[C@H](CO)NC(=O)[C@H](CO)NC(=O)[C@@H](NC(=O)[C@H](CC(=O)O)NC(=O)[C@H](CO)NC(=O)[C@@H](NC(=O)[C@H](Cc1ccccc1)NC(=O)[C@@H](NC(=O)CNC(=O)[C@H](CCC(=O)O)NC(=O)C(C)(C)NC(=O)[C@@H](N)Cc1cnc[nH]1)[C@@H](C)O)[C@@H](C)O)C(C)C)C(=O)N[C@@H](C)C(=O)N[C@@H](Cc1c[nH]c2ccccc12)C(=O)N[C@@H](CC(C)C)C(=O)N[C@H](C(=O)N[C@@H](CCCNC(=N)N)C(=O)NCC(=O)N[C@@H](CCCNC(=N)N)C(=O)NCC(=O)O)C(C)C [Oral semaglutide],Semaglutide tmax,"[1]; 3 mg once daily, week 4, n = 15",1 h
same,Semaglutide tmax,"[1]; 7 mg once daily, week 8, n = 13",1 h
same,Semaglutide tmax,"[1]; 14 mg once daily, week 12, n = 13",1 h
same,"Deaths, n (subjects)",[2]; N = 15,no deaths
same,"Any AE, % of subjects",[2]; safety analysis set N = 15,93.3%
